Source: ChEMBL document CHEMBL2417510, “Stereoselective pharmacodynamic and pharmacokinetic analysis of sec-Butylpropylacetamide (SPD), a new CNS-active derivative of valproic acid with unique activity against status epilepticus” (J Med Chem, 2013)
Values after ≈ are worked out from the molar mass of the structure shown.

What was measured:
[1] = Neurotoxicity in po dosed albino Sprague-Dawley rat assessed as minimal motor impairment after 0.5 to 1 hr; type: toxicity, organism-based; details: in vivo
In short: (§1)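 Each test was run at the previously determined time to peak effect: 0.25–0.5 h after ip dosing, or 0.5–1 h after oral dosing. Groups of 4–8 animals received various doses until at least two points fell between 0% and 100% protection or minimal toxicity.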

Mus musculus [2] = test: Teratogenicity in SWV/Fnn mouse assessed as fetuses with neural tube defects at 141 mg/kg, ip on day 8.5 of gestation relative to vehicle-treated control; type: toxicity, organism-based; design: dose 141 mg/kg, route intraperitoneal; details: in vivo
[3] = Mean residence time in rat at 60 mg/kg, ip; type: ADME, organism-based; design: dose 60 mg/kg, route intraperitoneal; details: in vivo
In short: (§2)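 Naive rats got a single ip dose of 60 mg/kg, formulated in multisol (propylene glycol:alcohol:water for injection, 5:1:4). Plasma concentration–time profiles were followed, and PK parameters (t1/2, CL/F, Vz/F, AUC, Cmax, tmax, MRT) were derived from them.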

Mus musculus [4] = test: Teratogenicity in SWV/Fnn mouse assessed as normal fetuses at 141 mg/kg, ip on day 8.5 of gestation (reference value: 100 %); type: toxicity, organism-based; design: dose 141 mg/kg, route intraperitoneal; details: in vivo
Rattus norvegicus [5] = test: Anticonvulsant activity in ip dosed albino Sprague-Dawley rat assessed as protection against pilocarpine-induced behavioral seizures administered 30 mins post seizure measured after 0.25 to 0.5 hrs; type: functional
In short: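 Status epilepticus was induced in rats with lithium–pilocarpine. Compound was given ip 30 min after the first observed stage 3 or greater motor seizure. The read-out was prevention of further convulsive seizures across various doses in groups of 4–8 rats.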

Mus musculus [6] = test: Teratogenicity in SWV/Fnn mouse assessed as fetuses with neural tube defects at 283 mg/kg, ip on day 8.5 of gestation relative to vehicle-treated control; type: toxicity, organism-based; design: dose 283 mg/kg, route intraperitoneal; details: in vivo
[7] = Apparent volume of distribution […] in rat at 60 mg/kg, ip; type: ADME, organism-based; design: dose 60 mg/kg, route intraperitoneal; details: in vivo, read-out: Vz/F; in short: as §2
Rattus norvegicus [8] = test: Anticonvulsant activity in po dosed albino Sprague-Dawley rat assessed as protection against maximal electroshock-induced seizures after 0.5 to 1 hr; type: functional; in short: as §1
Hippocampus [9] = test: Protection against kainic acid-induced spontaneous electrographic seizures in combined medial entorhinal cortex hippocampal brain slices of albino Sprague-Dawley rat assessed as burst rate at 100 uM after 1 week relative to control; type: functional
In short: (§3)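 Rat brain slices showing spontaneous bursting were exposed to 100 μM compound. Burst rate and burst duration were expressed as % of control ± SEM.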

[10] = Neurotoxicity in ip dosed albino CF1 mouse assessed as minimal motor impairment after 0.25 to 0.5 hrs; type: toxicity, organism-based; details: in vivo; in short: as §1
[11] = AUC in rat at 60 mg/kg, ip; type: ADME, organism-based; design: dose 60 mg/kg, route intraperitoneal; details: plasma; in short: as §2
Mus musculus [12] = test: Teratogenicity in SWV/Fnn mouse assessed as live fetuses at 283 mg/kg, ip on day 8.5 of gestation (reference value: 93.7 %); type: toxicity, organism-based; design: dose 283 mg/kg, route intraperitoneal; details: in vivo
Rattus norvegicus [13] = test: Anticonvulsant activity in ip dosed albino Sprague-Dawley rat assessed as protection against subcutaneous metrazol-induced seizures after 0.25 to 0.5 hrs; type: functional; in short: as §1
[14] = Tmax in rat at 60 mg/kg, ip; type: ADME, organism-based; design: dose 60 mg/kg, route intraperitoneal; details: in vivo; in short: as §2
Mus musculus [15] = test: Anticonvulsant activity in ip dosed albino CF1 mouse assessed as protection against subcutaneous metrazol-induced seizures after 0.25 to 0.5 hrs; type: functional; details: albino CF1, 0.5 h; in short: as §1
Mus musculus [16] = test: Teratogenicity in SWV/Fnn mouse assessed as normal fetuses at 283 mg/kg, ip on day 8.5 of gestation (reference value: 100 %); type: toxicity, organism-based; design: dose 283 mg/kg, route intraperitoneal; details: in vivo
Mus musculus [17] = test: Anticonvulsant activity in ip dosed albino CF1 mouse assessed as protection against 32 mA-current- for 3 secs induced seizures after 0.25 to 0.5 hrs by 6Hz psychomotor seizure test; type: functional; in short: as §1
Mus musculus [18] = test: Teratogenicity in SWV/Fnn mouse assessed as resorption at 141 mg/kg, ip on day 8.5 of gestation (reference value: 6.3 %); type: toxicity, organism-based; design: dose 141 mg/kg, route intraperitoneal; details: in vivo
Mus musculus [19] = test: Anticonvulsant activity in ip dosed albino CF1 mouse assessed as protection against 44 mA-current- for 3 secs induced seizures after 0.25 to 0.5 hrs by 6Hz psychomotor seizure test; type: functional; in short: as §1
[20] = Terminal half life in rat at 60 mg/kg, ip; type: ADME, organism-based; design: dose 60 mg/kg, route intraperitoneal; details: in vivo, read-out: beta t1/2 (converted); in short: as §2
[21] = Apparent clearance in rat at 60 mg/kg, ip; type: ADME, organism-based; design: dose 60 mg/kg, route intraperitoneal; details: in vivo; in short: as §2
Mus musculus [22] = test: Teratogenicity in SWV/Fnn mouse assessed as resorption at 283 mg/kg, ip on day 8.5 of gestation (reference value: 6.3 %); type: toxicity, organism-based; design: dose 283 mg/kg, route intraperitoneal; details: in vivo
Mus musculus [23] = test: Teratogenicity in SWV/Fnn mouse assessed as live fetuses at 141 mg/kg, ip on day 8.5 of gestation (reference value: 93.7 %); type: toxicity, organism-based; design: dose 141 mg/kg, route intraperitoneal; details: in vivo
[24] = Neurotoxicity in ip dosed albino Sprague-Dawley rat assessed as minimal motor impairment after 0.25 to 0.5 hrs; type: toxicity, organism-based; details: in vivo; in short: as §1
Mus musculus [25] = test: Anticonvulsant activity in ip dosed albino CF1 mouse assessed as protection against maximal electroshock-induced seizures after 0.25 to 0.5 hrs; type: functional; in short: as §1
Hippocampus [26] = test: Protection against kainic acid-induced spontaneous electrographic seizures in combined medial entorhinal cortex hippocampal brain slices of albino Sprague-Dawley rat assessed as burst duration at 100 uM after 1 week relative to control; type: functional; in short: as §3
[27] = Cmax in rat at 60 mg/kg, ip; type: ADME, organism-based; design: dose 60 mg/kg, route intraperitoneal; details: in vivo; in short: as §2
[28] = Solubility of the compound in 5:1:4 solution of propylene glycol, alcohol and water; type: physicochemical
[29] = Solubility of the compound in water; type: physicochemical
Mus musculus [30] = test: Teratogenicity in SWV/Fnn mouse assessed as normal fetuses at 301 mg/kg, ip on day 8.5 of gestation (reference value: 100 %); type: toxicity, organism-based; design: dose 301 mg/kg, route intraperitoneal; details: in vivo
Mus musculus [31] = test: Teratogenicity in SWV/Fnn mouse assessed as resorption at 301 mg/kg, ip on day 8.5 of gestation (reference value: 6.3 %); type: toxicity, organism-based; design: dose 301 mg/kg, route intraperitoneal; details: in vivo
Mus musculus [32] = test: Teratogenicity in SWV/Fnn mouse assessed as normal fetuses at 181 mg/kg, ip on day 8.5 of gestation (reference value: 100 %); type: toxicity, organism-based; design: dose 181 mg/kg, route intraperitoneal; details: in vivo
Mus musculus [33] = test: Teratogenicity in SWV/Fnn mouse assessed as fetuses with neural tube defects at 181 mg/kg, ip on day 8.5 of gestation relative to vehicle-treated control; type: toxicity, organism-based; design: dose 181 mg/kg, route intraperitoneal; details: in vivo
Mus musculus [34] = test: Teratogenicity in SWV/Fnn mouse assessed as resorption at 181 mg/kg, ip on day 8.5 of gestation (reference value: 6.3 %); type: toxicity, organism-based; design: dose 181 mg/kg, route intraperitoneal; details: in vivo
Mus musculus [35] = test: Teratogenicity in SWV/Fnn mouse assessed as live fetuses at 181 mg/kg, ip on day 8.5 of gestation (reference value: 93.7 %); type: toxicity, organism-based; design: dose 181 mg/kg, route intraperitoneal; details: in vivo

| Structure (SMILES) | TD50 [1] | Activity (Mus musculus [2]) | MRT [3] | Activity (Mus musculus [4]) | ED50 (Rattus norvegicus [5]) | Activity (Mus musculus [6]) | Vd/F [7] | ED50 (Rattus norvegicus [8]) | Activity (Hippocampus [9]) | TD50 [10] | AUC [11] | Activity (Mus musculus [12]) | Tmax [14] | Activity (Mus musculus [16]) | ED50 (Mus musculus [17]) | Activity (Mus musculus [18]) | ED50 (Mus musculus [19]) | half-life [20] | CL/F [21] | Activity (Mus musculus [22]) | further results |
| --- | --- | --- | --- | --- | --- | --- | --- | --- | --- | --- | --- | --- | --- | --- | --- | --- | --- | --- | --- | --- | --- |
| CCC[C@H](C(N)=O)[C@@H](C)CC | 124 mg/kg | 0% | 1.8 h | 100% | 94 mg/kg | 0% | 3.9 L/kg | 48 mg/kg | 109% | 126 mg/kg | 32900 ng·h/mL | 92.5% | 0.5 h | 100% | 27 mg/kg | 5.8% | 59 mg/kg | 1.5 h | 30 mL/min/kg | 7.5% | ED50 (Rattus norvegicus [13]): 14 mg/kg; ED50 (Mus musculus [15]): 69 mg/kg; Activity (Mus musculus [23]): 94.2%; TD50 [24]: 34 mg/kg; ED50 (Mus musculus [25]): 75 mg/kg; Activity (Hippocampus [26]): 45%; Cmax [27]: 21700 ng/mL |
| CCCC(C(N)=O)C(C)CC (racemic) | 131 mg/kg | 0% | 1.8 h | 93% | 84 mg/kg | 0% | 3 L/kg | 29 mg/kg | 76% | 88 mg/kg | 31300 ng·h/mL | 86.6% | 0.75 h | 87% | 27 mg/kg | 7.5% | 45 mg/kg | 1.1 h | 30 mL/min/kg | 13.4% | solubility [28]: 27 mg/mL (≈ 172 mM); solubility [29]: 1.5 mg/mL (≈ 9.54 mM); ED50 (Rattus norvegicus [13]): 21 mg/kg; ED50 (Mus musculus [15]): 62 mg/kg; Activity (Mus musculus [23]): 92.5%; TD50 [24]: 49 mg/kg; ED50 (Mus musculus [25]): 71 mg/kg; Activity (Hippocampus [26]): 145%; Cmax [27]: 14100 ng/mL |
| CCC[C@@H](C(N)=O)[C@H](C)CC [(2R,3R)-SEC-BUTYLPROPYLACETAMIDE] | 102 mg/kg | 0% | 1.5 h | 100% | 98 mg/kg | 5.4% | 3.6 L/kg | 79 mg/kg | 77% | 94 mg/kg | 26400 ng·h/mL | 77.1% | 0.5 h | 94.6% | 38 mg/kg | 7.5% | 52 mg/kg | 1.1 h | 36.7 mL/min/kg | 22.9% | ED50 (Rattus norvegicus [13]): 15 mg/kg; ED50 (Mus musculus [15]): 53 mg/kg; Activity (Mus musculus [23]): 92.5%; TD50 [24]: 34 mg/kg; ED50 (Mus musculus [25]): 70 mg/kg; Activity (Hippocampus [26]): 94%; Cmax [27]: 18000 ng/mL |
| CCC[C@@H](C(N)=O)[C@@H](C)CC [(2R,3S)-SEC-BUTYLPROPYLACETAMIDE] | 79 mg/kg | 0% | 2.2 h | 100% | 135 mg/kg | 0% | 7.2 L/kg | 72 mg/kg | 97% | 67 mg/kg | 15200 ng·h/mL | 93.5% | 1 h | 100% | 29 mg/kg | 8.4% | 51 mg/kg | 1.3 h | 65 mL/min/kg | 6.5% | ED50 (Rattus norvegicus [13]): 15 mg/kg; ED50 (Mus musculus [15]): 93 mg/kg; Activity (Mus musculus [23]): 91.6%; TD50 [24]: 41 mg/kg; ED50 (Mus musculus [25]): 95 mg/kg; Activity (Hippocampus [26]): 78%; Cmax [27]: 5300 ng/mL |
| CCC[C@H](C(N)=O)[C@H](C)CC [(2S,3R)-SEC-BUTYLPROPYLACETAMIDE] | 105 mg/kg | 0% | 1.5 h | 100% | > 130 mg/kg | 0% | 6.3 L/kg | 106 mg/kg | 91% | > 75 mg/kg | 12600 ng·h/mL | 90.6% | 0.5 h | 100% | 27 mg/kg | 7.4% | < 100 mg/kg | 0.95 h | 76.7 mL/min/kg | 9.4% | Activity (Mus musculus [23]): 92.6%; Activity (Hippocampus [26]): 90%; Cmax [27]: 8000 ng/mL |
| CCCC(CCC)C(=O)[O-].[Na+] [VALPROATE SODIUM] |  |  |  |  |  |  |  |  |  |  |  |  |  |  |  |  |  |  |  |  | Activity (Mus musculus [30]): 99%; Activity (Mus musculus [31]): 13.6%; Activity (Mus musculus [32]): 100%; Activity (Mus musculus [33]): 0%; Activity (Mus musculus [34]): 7.7%; Activity (Mus musculus [35]): 92.3% |
